Source: ChEMBL document CHEMBL2016500, “Discovery and evaluation of spirocyclic derivatives as antagonists of the neuropeptide Y5 receptor” (Bioorg Med Chem Lett, 2012)
Activity calls are given as the source filed them. The calls are words filed in the database; no cut-off is given here.

How the values were obtained:
[1] = test system: Liver microsomes; assay: Intrinsic clearance in human liver microsomes; format: ADME, Microsome
In short: (§1)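 Metabolic stability in human or rat liver microsome preparations. Total intrinsic clearance scaled from in vitro microsomal half-life, given in […].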

[2] = molecular target: T1, Neuropeptide Y receptor type 5 (Homo sapiens, UniProt Q15761); assay: Displacement of [125I]PPY from human recombinant NPYY5 receptor expressed in insect Sf9 membranes; format: cell membranes
T1 sequence (Q15761 whole entry): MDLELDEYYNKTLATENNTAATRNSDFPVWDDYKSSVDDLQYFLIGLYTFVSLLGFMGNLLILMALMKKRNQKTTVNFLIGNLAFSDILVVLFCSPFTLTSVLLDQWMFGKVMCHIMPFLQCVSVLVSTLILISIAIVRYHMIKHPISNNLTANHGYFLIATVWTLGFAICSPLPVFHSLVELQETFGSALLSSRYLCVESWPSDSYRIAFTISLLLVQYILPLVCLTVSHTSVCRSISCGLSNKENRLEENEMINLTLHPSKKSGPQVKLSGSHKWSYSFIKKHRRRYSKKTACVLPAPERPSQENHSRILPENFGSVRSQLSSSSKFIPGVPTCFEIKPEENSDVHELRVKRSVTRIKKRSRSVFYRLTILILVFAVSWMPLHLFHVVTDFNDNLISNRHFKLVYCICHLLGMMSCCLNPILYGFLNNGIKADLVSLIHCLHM

[3] = test system: Liver microsomes; assay: Intrinsic clearance in rat liver microsomes; format: ADME, Microsome; in short: as §1
[4] = Ratio of unbound fraction in plasma to brain in rat; format: ADME, cell-free
In short: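 Unbound fraction measured separately in rat plasma and in rat brain; the value is expressed as fu,plasma/fu,brain.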

[5] = Ratio of unbound fraction in rat brain at 5 mg/kg bid to Ki for human recombinant NPYY5 receptor expressed in insect Sf9 membranes; format: ADME, organism-based, Membrane; design: dose 5 mg/kg; conditions: in vivo
In short: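 Unbound drug concentrations were measured in plasma and brain of diet-induced obese rats dosed at 5 mg/kg bid. The ratio is unbound brain concentration divided by Ki.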

[6] = molecular target: T2, Neuropeptide Y receptor type 1 (Homo sapiens, UniProt P25929); assay: Binding affinity to human NPYY1
T2 sequence (P25929 whole entry): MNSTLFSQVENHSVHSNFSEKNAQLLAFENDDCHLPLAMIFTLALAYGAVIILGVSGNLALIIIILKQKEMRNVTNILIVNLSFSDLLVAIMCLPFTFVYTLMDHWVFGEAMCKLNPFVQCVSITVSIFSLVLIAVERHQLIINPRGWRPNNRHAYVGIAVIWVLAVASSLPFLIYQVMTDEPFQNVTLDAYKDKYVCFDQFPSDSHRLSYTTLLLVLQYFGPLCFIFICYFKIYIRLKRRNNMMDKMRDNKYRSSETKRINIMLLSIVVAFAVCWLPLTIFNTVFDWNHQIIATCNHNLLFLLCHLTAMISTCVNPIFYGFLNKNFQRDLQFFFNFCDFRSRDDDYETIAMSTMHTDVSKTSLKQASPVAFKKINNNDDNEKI

[7] = test system: Rattus norvegicus; assay: Antiobesity activity in diet-induced obese rat assessed as decrease in food intake at 5 mg/kg bid; format: functional; design: scale not given: the % may be the effect or the level left
In short: (§2)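 Diet-induced obese rats dosed 5 mg/kg bid over a 4-day study. Food intake and body weight followed.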

[8] = test system: Plasma; assay: Unbound fraction in diet-induced obese rat plasma at 5 mg/kg bid; format: ADME, organism-based; design: dose 5 mg/kg; conditions: in vivo
In short: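 Diet-induced obese rats given 5 mg/kg bid. Unbound drug concentrations measured in plasma and brain.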

[9] = Oral bioavailability in rat; format: ADME, organism-based; conditions: in vivo
[10] = test system: Rattus norvegicus; assay: Antiobesity activity in diet-induced obese rat assessed as decrease body weight at 5 mg/kg bid; format: functional, organism-based; design: dose 5 mg/kg; in short: as §2
[11] = Half life in rat; format: ADME, organism-based; conditions: in vivo
[12] = test system: Brain; assay: Unbound concentration in diet-induced obese rat brain at 5 mg/kg bid; conditions: in vivo

| SMILES | CLint [1] [mL/min/kg] | Ki [2] [nM] | CLint [3] [mL/min/kg] | also measured |
| --- | --- | --- | --- | --- |
| CN(C(=O)Nc1ccn(-c2ccccc2F)n1)[C@H]1CC[C@]2(CC1)OCc1ccccc12 | 67 | 10 | > 1120 | – |
| O=C(CC1CCC2(CC1)Cc1ccccc1C(=O)O2)Nc1cnc(-c2ccccc2)cn1 (mixture of isomers) | – | 301 | – | – |
| CN(C(=O)Nc1ccn(-c2ccccc2F)n1)[C@H]1CC[C@@]2(CC1)OC(=O)c1ccccc12 | – | 22 | – | – |
| CCN(C(=O)Nc1cnc(-c2ccccc2)cn1)[C@H]1CC[C@@]2(CC1)Cc1ccccc1C(=O)O2 | – | 11 | – | – |
| CN(C(=O)Nc1ccn(-c2ccccc2F)n1)[C@H]1CC[C@@]2(CC1)Cc1ccccc1C(=O)O2 | 28 | 2.4 | 290 | – |
| CN(C(=O)Nc1ccn(-c2ccccc2F)n1)[C@H]1CC[C@]2(CC1)OC(=O)c1ccccc12 | 24 | 0.7 | 165 | – |
| O=C1O[C@]2(CC[C@H](C(=O)Nc3ccn(-c4ccccc4F)n3)CC2)c2cnccc21 | – | – | – | Activity [10]: Active |
| CN(C(=O)Nc1cnc(-c2ccccc2)cn1)[C@H]1CC[C@@]2(CC1)Cc1ccccc1C(=O)O2 | 59 | 4.6 | 333 | – |
| CN(C(=O)Nc1cnc(-c2ccccc2)cn1)[C@H]1CC[C@@]2(CC1)Cc1cnccc1C(=O)O2 | < 26 | 82 | 86 | – |
| CN(C(=O)Nc1ccn(-c2ccccc2F)n1)[C@H]1CC[C@]2(CC1)COc1ccccc12 | 68 | 8 | > 1120 | – |

Now from value to compound, other results behind:

| CLint [1] [mL/min/kg] | Ki [2] [nM] | CLint [3] [mL/min/kg] | SMILES | also measured |
| --- | --- | --- | --- | --- |
| < 7 | 2330 | – | O=C1O[C@]2(CC[C@@H](N(CC(F)(F)F)C(=O)Nc3cnc(-c4ccccc4)cn3)CC2)Cc2ccccc21 | – |
| – | 5 | – | CC(C)(C)S(=O)(=O)N[C@H]1CC[C@H](C(=O)Nc2ccc(C(F)(F)F)cn2)CC1 | – |
| – | 188 | – | CN(C(=O)Nc1ccn(-c2ccccc2F)n1)[C@H]1CC[C@@]2(CC1)Cc1cnccc1C(=O)O2 | – |
| – | 849 | – | O=C(Nc1ccn(-c2ccccc2F)n1)NC1CCC2(CC1)OC(=O)c1ccncc12 (mixture of isomers) | – |
| < 6 | 1 | < 25 | CN(C(=O)Nc1cnc(-c2ccccc2)cn1)[C@H]1CC[C@]2(CC1)OC(=O)c1ccncc12 | Ratio [4]: 3.3; Ratio [5]: 25; Ki [6]: > 10000 nM; Activity [7]: <10%; Cp(f) [8]: 67 nM; bioavailability [9]: 80%; Activity [10]: inactive; half-life [11]: 2 h; Concentration [12]: 27 nM |
| < 7 | 0.9 | 12 | CN(C(=O)Nc1cnc(-c2ccccc2)cn1)[C@H]1CC[C@@]2(CC1)OC(=O)c1ccncc12 | – |
| < 7 | 0.8 | 28 | CN(C(=O)Nc1ccn(-c2ccccc2F)n1)[C@H]1CC[C@]2(CC1)OC(=O)c1ccncc12 | – |
